Data published in ChEMBL document CHEMBL1649288, “Fmt bypass in Pseudomonas aeruginosa causes induction of MexXY efflux pump expression” (2009).
≈ marks a conversion by molar mass, not a printed value.

Key:
Type in all cases: functional
[1] = system: Pseudomonas aeruginosa; experiment: Antibacterial activity against Pseudomonas aeruginosa PAO1 CDS30 harboring pRC5 by broth microdilution method
In short: (§1)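 Broth microdilution following standard CLSI guidelines. P. aeruginosa strains were routinely cultured at 37°C in Mueller-Hinton or Luria broth. Where plasmids required selection, media carried gentamicin or tetracycline (100 μg/ml) or carbenicillin (100 μg/ml).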

[2] = system: Pseudomonas aeruginosa; experiment: Antibacterial activity against Pseudomonas aeruginosa PAO1 CDS30 expressing folD G493T, V165R mutant by broth microdilution method; in short: as §1
[3] = system: Pseudomonas aeruginosa; experiment: Antibacterial activity against Pseudomonas aeruginosa PAO1 NB52023 expressing mexB and mexX by broth microdilution method
In short: (§2)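 Broth microdilution MICs run per standard CLSI guidelines; P. aeruginosa strains routinely grown at 37°C in Mueller-Hinton or Luria medium.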

[4] = system: Pseudomonas aeruginosa; experiment: Antibacterial activity against Pseudomonas aeruginosa PAO1 CDS28 expressing 16-bp deleted fmt at position 833 by broth microdilution method; in short: as §2
[5] = system: Pseudomonas aeruginosa; experiment: Induction of mexX (PA2019) gene expression in wild type Pseudomonas aeruginosa PAO1 NB52019 at 12 ug/ml relative to control
In short: (§3)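 Duplicate P. aeruginosa NB52019 cultures were diluted 1:100 from overnight into 30 ml Luria broth with or without 12 μg/ml drug, shaken at 180 rpm at 37°C to OD600 0.8, and harvested at 15,000 × g for 10 min. Total RNA was purified with a 40-min on-column DNase I step for transcriptional profiling, and treated cultures were compared with untreated ones.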

[6] = system: Pseudomonas aeruginosa; experiment: Antibacterial activity against Pseudomonas aeruginosa PAO1 NB52022 expressing mexX by broth microdilution method; in short: as §1
[7] = system: Pseudomonas aeruginosa; experiment: Induction of mexY (PA2018) gene expression in wild type Pseudomonas aeruginosa PAO1 NB52019 at 12 ug/ml relative to control; in short: as §3
[8] = system: Pseudomonas aeruginosa; experiment: Antibacterial activity against Pseudomonas aeruginosa PAO1 CDS13 expressing mexAB-oprM fmt C127T, R43C mutant by broth microdilution method; in short: as §1
[9] = system: Pseudomonas aeruginosa; experiment: Antibacterial activity against Pseudomonas aeruginosa PAO1 CDR1 expressing fmt::aacC1 by broth microdilution method; in short: as §2
[10] = system: Pseudomonas aeruginosa; experiment: Antibacterial activity against Pseudomonas aeruginosa PAO1 CDS6 expressing nfxB A115C, T39P mutant by broth microdilution method; in short: as §1
[11] = system: Pseudomonas aeruginosa; experiment: Antibacterial activity against Pseudomonas aeruginosa PAO1 CDS28 harboring pSW1 by broth microdilution method; in short: as §1
[12] = system: Pseudomonas aeruginosa; experiment: Induction of mexZ (PA2020) gene expression in wild type Pseudomonas aeruginosa PAO1 NB52019 at 12 ug/ml relative to control; in short: as §3
[13] = system: Pseudomonas aeruginosa; experiment: Antibacterial activity against Pseudomonas aeruginosa PAO1 NB52020 expressing mexAB-oprM by broth microdilution method; in short: as §1
[14] = system: Pseudomonas aeruginosa; experiment: Antibacterial activity against wild type Pseudomonas aeruginosa PAO1 NB52019 by broth microdilution method; in short: as §1
[15] = system: Pseudomonas aeruginosa; experiment: Antibacterial activity against Pseudomonas aeruginosa PAO1 CDS1 expressing 14-bp deleted nfxB at base 92 by broth microdilution method; in short: as §2
[16] = system: Pseudomonas aeruginosa; experiment: Antibacterial activity against Pseudomonas aeruginosa PAO1 CDS13 harboring pSW1 by broth microdilution method; in short: as §1
[17] = system: Pseudomonas aeruginosa; experiment: Induction of […] (PA5471) gene expression in wild type Pseudomonas aeruginosa PAO1 NB52019 at 12 ug/ml relative to control; in short: as §3
[18] = system: Pseudomonas aeruginosa; experiment: Antibacterial activity against Pseudomonas aeruginosa PAO1 NB52021 expressing mexB by broth microdilution method; in short: as §2
[19] = system: Pseudomonas aeruginosa; experiment: Antibacterial activity against Pseudomonas aeruginosa PAO1 CDS22 harboring pRC5 by broth microdilution method; in short: as §1
[20] = system: Pseudomonas aeruginosa; experiment: Antibacterial activity against Pseudomonas aeruginosa PAO1 CDR2 expressing mexAB-oprM and fmt::aacC1 by broth microdilution method; in short: as §2
[21] = system: Pseudomonas aeruginosa; experiment: Antibacterial activity against Pseudomonas aeruginosa PAO1 CDS22 expressing mexAB-oprM folD A424C, T142P mutant by broth microdilution method; in short: as §1
[22] = system: Pseudomonas aeruginosa; experiment: Induction of oprM (PA0427) gene expression in wild type Pseudomonas aeruginosa PAO1 NB52019 at 12 ug/ml relative to control; in short: as §3

CCCC[C@H](CN(O)C=O)C(=O)N1CCC[C@H]1C(=O)Nc1ccc(F)c[n+]1[O-]
MIC [1]: 128 µg/mL (≈ 323 µM) | MIC [2]: > 1020 µg/mL | MIC [3]: 8 µg/mL (≈ 20.2 µM) | MIC [4]: > 1020 µg/mL | fold change (FC) [5]: 11.3 | MIC [6]: 128 µg/mL (≈ 323 µM) | fold change (FC) [7]: 11.7 | MIC [8]: > 128 µg/mL | MIC [9]: > 1020 µg/mL | MIC [10]: > 128 µg/mL | MIC [11]: 128 µg/mL (≈ 323 µM) | fold change (FC) [12]: 4.8 | MIC [13]: 4 µg/mL (≈ 10.1 µM) | MIC [14]: 128 µg/mL (≈ 323 µM) | MIC [15]: > 128 µg/mL | MIC [16]: 4 µg/mL (≈ 10.1 µM) | fold change (FC) [17]: 3.1 | MIC [18]: 64 µg/mL (≈ 161 µM) | MIC [19]: 4 µg/mL (≈ 10.1 µM) | MIC [20]: > 1020 µg/mL | MIC [21]: > 128 µg/mL | fold change (FC) [22]: 0.78
